Test results published in ChEMBL document CHEMBL2434857, “Imidazopyridazines as potent inhibitors of Plasmodium falciparum calcium-dependent protein kinase 1 (PfCDPK1): Preparation and evaluation of pyrazole linked analogues” (Bioorg Med Chem Lett, 2013).
Calls of active or inactive are those of the source.

Experiments:
[1] = Inhibition of full length recombinant Plasmodium falciparum CDPK1 using MTIP as substrate assessed as amount of ATP remaining after 1 hr by luminescence assay
[2] = Lipophilicity, log D of the compound in octanol-phosphate buffered saline at 100 uM after 12 hrs by shake flask method; assay type: physicochemical
Plasmodium falciparum = assay: Antiparasitic activity against Plasmodium falciparum assessed as parasite growth inhibition after 48 hrs by hydroethidine staining-based flow cytometric analysis; assay type: functional, organism-based
Method in brief: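 Compounds diluted into 2% DMSO were added to cultured parasites 24 h post-invasion and incubated under static conditions. Cells were harvested 48 h later and stained for parasite DNA with hydroethidine for flow cytometry. Growth inhibition (%) = (1 − parasitaemia of treated culture / parasitaemia of control culture) × 100, and EC50 was derived from it.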

[3] = Apparent permeability of the compound at 50 to 200 uM after 5 hrs by PAMPA; assay type: ADME
[4] = target: Casein kinase II (Homo sapiens) (UniProt P67870+P68400+P19784); assay: Inhibition of human CK2 at 1 uM; assay type: protein-complex assay
[5] = target: Serine/threonine-protein kinase pim-1 (Homo sapiens) (UniProt P11309); assay: Inhibition of human PIM1 at 1 uM
Serine/threonine-protein kinase pim-1 (Homo sapiens), sequence (P11309 whole entry, looked up): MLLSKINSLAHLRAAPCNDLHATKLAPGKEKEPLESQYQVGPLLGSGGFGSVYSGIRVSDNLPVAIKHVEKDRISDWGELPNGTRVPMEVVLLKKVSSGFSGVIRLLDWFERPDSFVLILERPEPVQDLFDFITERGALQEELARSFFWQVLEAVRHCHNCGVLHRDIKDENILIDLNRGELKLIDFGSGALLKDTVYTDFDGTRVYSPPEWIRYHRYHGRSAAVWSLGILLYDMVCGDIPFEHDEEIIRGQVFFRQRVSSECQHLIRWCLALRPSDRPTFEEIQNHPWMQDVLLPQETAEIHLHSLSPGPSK

[6] = target: Serine/threonine-protein kinase PAK 4 (Homo sapiens) (UniProt O96013); assay: Inhibition of human PAK4 at 1 uM
[7] = target: Ephrin type-A receptor 2 (Homo sapiens) (UniProt P29317); assay: Inhibition of human EPHA2 at 1 uM
[8] = target: Myosin light chain kinase, smooth muscle (Homo sapiens) (UniProt Q15746); assay: Inhibition of human SmMLCK at 1 uM
Homo sapiens [9] = species on record: Homo sapiens; assay: Inhibition of human VEGFR at 1 uM
Homo sapiens [10] = species on record: Homo sapiens; assay: Inhibition of human CK1 at 1 uM
[11] = target: MAP kinase-interacting serine/threonine-protein kinase 1 (Homo sapiens) (UniProt Q9BUB5); assay: Inhibition of human MNK1 at 1 uM
MAP kinase-interacting serine/threonine-protein kinase 1 (Homo sapiens), sequence (Q9BUB5 whole entry, looked up): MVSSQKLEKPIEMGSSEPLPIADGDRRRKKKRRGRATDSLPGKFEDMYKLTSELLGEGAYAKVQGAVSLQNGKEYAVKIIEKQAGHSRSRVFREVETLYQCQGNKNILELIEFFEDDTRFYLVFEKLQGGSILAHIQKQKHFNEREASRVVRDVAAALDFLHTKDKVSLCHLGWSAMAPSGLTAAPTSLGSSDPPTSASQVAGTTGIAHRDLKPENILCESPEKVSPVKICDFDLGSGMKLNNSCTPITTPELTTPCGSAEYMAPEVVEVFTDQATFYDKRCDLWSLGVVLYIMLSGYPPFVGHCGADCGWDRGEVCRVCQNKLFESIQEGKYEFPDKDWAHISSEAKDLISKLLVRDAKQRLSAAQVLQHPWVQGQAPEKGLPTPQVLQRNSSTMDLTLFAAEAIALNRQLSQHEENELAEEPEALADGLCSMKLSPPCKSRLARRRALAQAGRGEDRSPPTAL

[12] = target: NUAK family SNF1-like kinase 1 (Homo sapiens) (UniProt O60285); assay: Inhibition of human NUAK1 at 1 uM
NUAK family SNF1-like kinase 1 (Homo sapiens), sequence (O60285 whole entry): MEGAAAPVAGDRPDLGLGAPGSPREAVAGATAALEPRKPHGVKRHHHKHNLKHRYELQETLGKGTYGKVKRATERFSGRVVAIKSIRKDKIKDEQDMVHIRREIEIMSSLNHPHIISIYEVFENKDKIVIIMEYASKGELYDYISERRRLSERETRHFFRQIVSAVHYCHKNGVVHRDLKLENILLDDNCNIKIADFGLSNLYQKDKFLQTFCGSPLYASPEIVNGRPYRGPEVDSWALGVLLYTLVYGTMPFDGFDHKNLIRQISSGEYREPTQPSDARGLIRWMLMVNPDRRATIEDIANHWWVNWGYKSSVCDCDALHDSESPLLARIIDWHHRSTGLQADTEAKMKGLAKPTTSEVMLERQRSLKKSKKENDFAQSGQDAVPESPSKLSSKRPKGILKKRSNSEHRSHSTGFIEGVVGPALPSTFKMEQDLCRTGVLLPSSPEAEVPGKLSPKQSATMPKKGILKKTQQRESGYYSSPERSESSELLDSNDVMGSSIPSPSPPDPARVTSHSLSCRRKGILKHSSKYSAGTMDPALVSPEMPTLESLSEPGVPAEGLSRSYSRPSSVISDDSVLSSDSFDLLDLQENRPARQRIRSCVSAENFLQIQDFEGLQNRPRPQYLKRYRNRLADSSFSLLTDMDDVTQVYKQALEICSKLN

[13] = target: Serine/threonine-protein kinase 3 (Homo sapiens) (UniProt Q13188); assay: Inhibition of human MST2 at 1 uM
[14] = target: Mitogen-activated protein kinase kinase kinase 9 (Homo sapiens) (UniProt P80192); assay: Inhibition of human MLK1 at 1 uM
[15] = target: Ribosomal protein S6 kinase alpha-1 (Homo sapiens) (UniProt Q15418); assay: Inhibition of human RSK1 at 1 uM
[16] = target: Phosphorylase kinase (Homo sapiens) (UniProt P15735+P46020+P46019+Q93100+Q16816); assay: Inhibition of human PHK at 1 uM; assay type: protein-complex assay
[17] = target: Tyrosine-protein kinase BTK (Homo sapiens) (UniProt Q06187); assay: Inhibition of human BTK at 1 uM
[18] = target: Serine/threonine-protein kinase BRSK2 (Homo sapiens) (UniProt Q8IWQ3); assay: Inhibition of human BRSK2 at 1 uM
[19] = target: Serine/threonine-protein kinase N2 (Homo sapiens) (UniProt Q16513); assay: Inhibition of human PRK2 at 1 uM
Serine/threonine-protein kinase N2 (Homo sapiens), sequence (Q16513 whole entry, looked up): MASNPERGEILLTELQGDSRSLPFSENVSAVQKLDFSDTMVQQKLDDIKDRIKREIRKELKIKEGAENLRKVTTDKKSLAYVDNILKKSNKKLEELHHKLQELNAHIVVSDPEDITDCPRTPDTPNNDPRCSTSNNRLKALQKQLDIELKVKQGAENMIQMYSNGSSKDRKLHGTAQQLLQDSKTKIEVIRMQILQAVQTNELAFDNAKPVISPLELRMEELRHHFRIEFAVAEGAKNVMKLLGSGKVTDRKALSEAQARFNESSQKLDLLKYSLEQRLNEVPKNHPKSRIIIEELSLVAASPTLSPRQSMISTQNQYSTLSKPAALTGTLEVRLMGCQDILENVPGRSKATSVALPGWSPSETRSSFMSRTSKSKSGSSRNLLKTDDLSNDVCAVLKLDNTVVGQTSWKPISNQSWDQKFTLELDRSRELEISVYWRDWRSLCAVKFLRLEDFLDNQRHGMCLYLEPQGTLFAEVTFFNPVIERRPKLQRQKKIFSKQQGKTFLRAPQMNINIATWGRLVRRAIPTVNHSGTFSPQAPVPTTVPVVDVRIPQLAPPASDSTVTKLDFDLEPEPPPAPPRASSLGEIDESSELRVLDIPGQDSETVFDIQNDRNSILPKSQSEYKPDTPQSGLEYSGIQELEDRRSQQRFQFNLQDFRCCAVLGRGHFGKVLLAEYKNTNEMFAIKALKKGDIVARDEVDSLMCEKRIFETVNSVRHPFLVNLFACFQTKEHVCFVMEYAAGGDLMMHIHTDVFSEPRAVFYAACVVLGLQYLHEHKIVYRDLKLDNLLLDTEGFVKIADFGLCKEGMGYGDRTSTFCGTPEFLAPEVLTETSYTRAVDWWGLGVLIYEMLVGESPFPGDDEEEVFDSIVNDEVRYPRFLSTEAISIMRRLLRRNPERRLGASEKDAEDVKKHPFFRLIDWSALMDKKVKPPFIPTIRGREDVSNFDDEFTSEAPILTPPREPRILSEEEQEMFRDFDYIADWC

[20] = target: Serine/threonine-protein kinase Chk1 (Homo sapiens) (UniProt O14757); assay: Inhibition of human CHK1 at 1 uM
[21] = target: Dual specificity tyrosine-phosphorylation-regulated kinase 1A (Homo sapiens) (UniProt Q13627); assay: Inhibition of human DRYK1A at 1 uM
[22] = target: Misshapen-like kinase 1 (Homo sapiens) (UniProt Q8N4C8); assay: Inhibition of human MINK1 at 1 uM
Misshapen-like kinase 1 (Homo sapiens), sequence (Q8N4C8 whole entry, looked up): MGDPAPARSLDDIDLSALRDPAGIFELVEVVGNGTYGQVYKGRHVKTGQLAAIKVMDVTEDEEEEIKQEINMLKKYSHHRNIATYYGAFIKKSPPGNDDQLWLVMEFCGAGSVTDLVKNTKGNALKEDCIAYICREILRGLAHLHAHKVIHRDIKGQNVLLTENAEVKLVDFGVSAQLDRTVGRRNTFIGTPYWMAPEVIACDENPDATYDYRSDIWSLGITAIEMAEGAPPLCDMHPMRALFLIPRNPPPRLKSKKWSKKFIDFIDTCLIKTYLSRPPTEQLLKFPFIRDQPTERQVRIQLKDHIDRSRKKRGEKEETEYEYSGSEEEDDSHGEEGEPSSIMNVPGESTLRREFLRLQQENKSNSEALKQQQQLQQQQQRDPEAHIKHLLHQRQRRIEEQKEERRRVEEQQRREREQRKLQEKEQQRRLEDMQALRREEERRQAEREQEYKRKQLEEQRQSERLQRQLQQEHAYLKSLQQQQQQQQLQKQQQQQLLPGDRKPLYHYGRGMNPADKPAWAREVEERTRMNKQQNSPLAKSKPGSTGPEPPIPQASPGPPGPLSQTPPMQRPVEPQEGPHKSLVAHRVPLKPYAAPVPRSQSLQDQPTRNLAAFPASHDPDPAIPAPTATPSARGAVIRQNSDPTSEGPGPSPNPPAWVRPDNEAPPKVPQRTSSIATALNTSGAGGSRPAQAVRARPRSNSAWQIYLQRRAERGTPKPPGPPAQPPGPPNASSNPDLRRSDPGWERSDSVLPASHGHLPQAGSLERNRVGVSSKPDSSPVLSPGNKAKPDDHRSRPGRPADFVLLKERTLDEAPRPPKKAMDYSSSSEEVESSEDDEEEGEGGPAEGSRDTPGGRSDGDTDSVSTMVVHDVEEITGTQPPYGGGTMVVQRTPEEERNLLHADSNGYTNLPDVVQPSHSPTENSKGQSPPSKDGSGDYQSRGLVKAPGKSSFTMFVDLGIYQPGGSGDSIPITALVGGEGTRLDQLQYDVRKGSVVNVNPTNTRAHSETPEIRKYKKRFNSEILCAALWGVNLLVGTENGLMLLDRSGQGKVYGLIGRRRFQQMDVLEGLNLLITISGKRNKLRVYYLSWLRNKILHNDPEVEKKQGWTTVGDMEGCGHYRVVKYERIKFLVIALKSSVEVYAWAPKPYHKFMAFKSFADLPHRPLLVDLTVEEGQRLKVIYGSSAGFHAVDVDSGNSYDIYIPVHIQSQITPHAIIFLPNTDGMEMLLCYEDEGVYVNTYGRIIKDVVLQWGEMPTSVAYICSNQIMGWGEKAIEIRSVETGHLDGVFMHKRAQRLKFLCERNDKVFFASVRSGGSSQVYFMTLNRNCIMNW

[23] = target: Proto-oncogene tyrosine-protein kinase Src (Homo sapiens) (UniProt P12931); assay: Inhibition of human SRC at 1 uM
[24] = target: MAP/microtubule affinity-regulating kinase 3 (Homo sapiens) (UniProt P27448); assay: Inhibition of human MARK3 at 1 uM
[25] = target: Rho-associated protein kinase 2 (Homo sapiens) (UniProt O75116); assay: Inhibition of human ROCK2 at 1 uM
[26] = target: Tyrosine-protein kinase Yes (Homo sapiens) (UniProt P07947); assay: Inhibition of human YES1 at 1 uM
Tyrosine-protein kinase Yes (Homo sapiens), sequence (P07947 2-543 limits assumed): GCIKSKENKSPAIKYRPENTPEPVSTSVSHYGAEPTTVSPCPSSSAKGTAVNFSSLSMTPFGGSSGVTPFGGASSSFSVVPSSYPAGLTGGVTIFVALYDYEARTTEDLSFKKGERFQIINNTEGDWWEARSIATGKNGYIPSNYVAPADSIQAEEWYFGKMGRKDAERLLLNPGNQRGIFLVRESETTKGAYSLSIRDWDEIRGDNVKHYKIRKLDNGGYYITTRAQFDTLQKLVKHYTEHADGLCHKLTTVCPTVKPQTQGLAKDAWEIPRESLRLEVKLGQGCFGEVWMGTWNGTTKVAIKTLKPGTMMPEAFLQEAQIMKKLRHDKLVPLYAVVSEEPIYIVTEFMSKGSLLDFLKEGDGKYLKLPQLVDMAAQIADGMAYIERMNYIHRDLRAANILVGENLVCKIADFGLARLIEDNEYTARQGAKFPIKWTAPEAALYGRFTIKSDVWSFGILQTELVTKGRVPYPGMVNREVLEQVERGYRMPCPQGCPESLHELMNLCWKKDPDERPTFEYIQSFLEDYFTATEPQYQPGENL

[27] = target: Mitogen-activated protein kinase kinase kinase 11 (Homo sapiens) (UniProt Q16584); assay: Inhibition of human MLK3 at 1 uM
[28] = target: MAP kinase-interacting serine/threonine-protein kinase 2 (Homo sapiens) (UniProt Q9HBH9); assay: Inhibition of human MNK2 at 1 uM
[29] = target: Maternal embryonic leucine zipper kinase (Homo sapiens) (UniProt Q14680); assay: Inhibition of human MELK at 1 uM
[30] = target: Receptor tyrosine-protein kinase erbB-4 (Homo sapiens) (UniProt Q15303); assay: Inhibition of human HER4 at 1 uM
[31] = target: Interleukin-1 receptor-associated kinase 4 (Homo sapiens) (UniProt Q9NWZ3); assay: Inhibition of human IRAK4 at 1 uM
Interleukin-1 receptor-associated kinase 4 (Homo sapiens), sequence (Q9NWZ3 whole entry): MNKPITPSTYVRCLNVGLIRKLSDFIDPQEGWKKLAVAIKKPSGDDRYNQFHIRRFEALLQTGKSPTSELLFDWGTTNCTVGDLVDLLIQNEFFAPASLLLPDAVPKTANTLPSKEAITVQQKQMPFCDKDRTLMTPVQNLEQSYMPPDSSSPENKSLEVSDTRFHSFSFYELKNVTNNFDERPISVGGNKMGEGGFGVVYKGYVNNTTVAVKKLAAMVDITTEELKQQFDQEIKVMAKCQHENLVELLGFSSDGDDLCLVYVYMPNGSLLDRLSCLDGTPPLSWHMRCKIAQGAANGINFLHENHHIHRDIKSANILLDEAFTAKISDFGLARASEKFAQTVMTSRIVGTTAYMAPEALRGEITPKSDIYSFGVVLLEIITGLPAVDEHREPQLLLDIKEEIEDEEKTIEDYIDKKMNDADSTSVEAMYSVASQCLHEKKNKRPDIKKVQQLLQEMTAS

[32] = target: Mitogen-activated protein kinase kinase kinase kinase 2 (Homo sapiens) (UniProt Q12851); assay: Inhibition of human GCK at 1 uM
[33] = target: Ribosomal protein S6 kinase alpha-5 (Homo sapiens) (UniProt O75582); assay: Inhibition of human MSK1 at 1 uM
[34] = target: Serine/threonine-protein kinase D1 (Homo sapiens) (UniProt Q15139); assay: Inhibition of human PKD1 at 1 uM
[35] = target: Aurora kinase B (Homo sapiens) (UniProt Q96GD4); assay: Inhibition of human Aurora kinase B at 1 uM
[36] = target: Tyrosine-protein kinase Lck (Homo sapiens) (UniProt P06239); assay: Inhibition of human LCK at 1 uM
[37] = target: Fibroblast growth factor receptor 1 (Homo sapiens) (UniProt P11362); assay: Inhibition of human FGFR1 at 1 uM
[38] = target: Serine/threonine-protein kinase Chk2 (Homo sapiens) (UniProt O96017); assay: Inhibition of human CHK2 at 1 uM

CN1CCC(Nc2ccc3ncc(-c4cnn(Cc5ccccc5F)c4)n3n2)CC1
0.331 µM: IC50 [1]
3: logD at 12 h, 100 µM [2]

CN1CCC(Nc2ccc3ncc(-c4cnn(-c5ccc(F)cc5F)c4)n3n2)CC1
2.9: logD at 12 h, 100 µM [2]

CN1CCC(Nc2ccc3ncc(-c4cnn(-c5ccccc5)c4)n3n2)CC1
0.071 µM: IC50 [1]

CN1CCC(Nc2ccc3ncc(-c4cnn(-c5ccc(F)cn5)c4)n3n2)CC1
2.9: logD at 12 h, 100 µM [2]

CN1CCC(Nc2ccc3ncc(-c4cnn(-c5ncccc5F)c4)n3n2)CC1
2.9: logD at 12 h, 100 µM [2]

CN1CCC(Nc2ccc3ncc(-c4cnn(-c5ccc(F)cc5)c4)n3n2)CC1
2.8: logD at 12 h, 100 µM [2]
0.045 µM: IC50 [1]
0.561 µM: EC50 (Plasmodium falciparum)

CN1CCC(Nc2ccc3ncc(-c4cnn(-c5cccc(F)c5)c4)n3n2)CC1
3.1: logD at 12 h, 100 µM [2]
11 ×10⁻⁶ cm/s: Papp at 5 h, up to 200 µM [3]
0.02 µM: IC50 [1]
0.394 µM: EC50 (Plasmodium falciparum)

Cc1cc(F)ccc1-n1cc(-c2cnc3ccc(NC4CCN(C)CC4)nn23)cn1
2.9: logD at 12 h, 100 µM [2]

CN1CCC(Nc2ccc3ncc(-c4cnn(-c5ccc(C#N)cc5)c4)n3n2)CC1
active: inhibition [4] | inhibition [5] | inhibition [6] | inhibition [7] | inhibition [8] | inhibition (Homo sapiens [9]) | inhibition (Homo sapiens [10]) | inhibition [11] | inhibition [12] | inhibition [13] | inhibition [14] | inhibition [15] | inhibition [16] | inhibition [17] | inhibition [18] | inhibition [19] | inhibition [20] | inhibition [21] | inhibition [22] | inhibition [23] | inhibition [24] | inhibition [25] | inhibition [26] | inhibition [27] | inhibition [28] | inhibition [29] | inhibition [30] | inhibition [31] | inhibition [32]

CN1CCC(Nc2ccc3ncc(-c4cnn(C5CCCC5)c4)n3n2)CC1
1.98 µM: IC50 [1]

c1ccc(-n2cc(-c3cnc4ccc(NC5CCNCC5)nn34)cn2)cc1
active: inhibition [5] | inhibition [33] | inhibition [7] | inhibition [8] | inhibition (Homo sapiens [9]) | inhibition [34] | inhibition [11] | inhibition [12] | inhibition [35] | inhibition [14] | inhibition [19] | inhibition [20] | inhibition [22] | inhibition [36] | inhibition [23] | inhibition [37] | inhibition [26] | inhibition [27] | inhibition [38] | inhibition [30] | inhibition [31] | inhibition [32]
